Tests used:
Estrogen receptor beta = Estrogen receptor beta (Homo sapiens, UniProt Q92731); experiment: In vitro concentration required to inhibit [3H]estradiol binding to human estrogen receptor beta expressed in 293T cells; format: cell-based
Procedure, shortened: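 Increasing competitor concentrations from DMSO stocks. Incubated 16 h at 4 °C. Dextran-coated charcoal for 15 min at room temperature, then centrifuged. Supernatant counted by scintillation. Means of ≥3 experiments.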

Estrogen receptor = molecular target: T1, Estrogen receptor (Homo sapiens, UniProt P03372); experiment: In vitro concentration required to inhibit [3H]estradiol binding to human estrogen receptor alpha expressed in 293T cells; format: cell-based
T1 sequence (P03372 whole entry): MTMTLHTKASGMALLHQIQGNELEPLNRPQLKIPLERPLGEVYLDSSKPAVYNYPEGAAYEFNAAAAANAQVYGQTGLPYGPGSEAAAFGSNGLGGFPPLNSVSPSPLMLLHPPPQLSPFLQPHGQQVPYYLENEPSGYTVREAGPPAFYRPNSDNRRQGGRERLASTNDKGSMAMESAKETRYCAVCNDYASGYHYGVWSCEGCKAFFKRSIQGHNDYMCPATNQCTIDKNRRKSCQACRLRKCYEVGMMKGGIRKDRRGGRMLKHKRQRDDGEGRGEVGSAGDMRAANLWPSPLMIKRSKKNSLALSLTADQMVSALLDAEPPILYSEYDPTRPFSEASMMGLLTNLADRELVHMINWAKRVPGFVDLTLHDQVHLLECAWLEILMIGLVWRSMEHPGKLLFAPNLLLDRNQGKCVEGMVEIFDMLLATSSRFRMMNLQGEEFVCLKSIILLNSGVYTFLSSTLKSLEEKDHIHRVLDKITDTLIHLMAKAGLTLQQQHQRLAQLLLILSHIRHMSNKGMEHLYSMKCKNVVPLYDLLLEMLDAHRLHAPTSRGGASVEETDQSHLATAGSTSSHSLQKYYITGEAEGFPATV

MCF7 [1] = experiment: Inhibitory concentration required for antagonistic activity in MCF-7 cell lines derived from breast tumors that predominantly express ER-alpha; format: functional, cell-based; conditions: Homo sapiens
MCF7 [2] = experiment: Percent inhibition of antagonistic activity in MCF-7 cell lines derived from breast tumors that predominantly express ER-alpha; format: functional, Homo sapiens
MCF7 [3] = experiment: Effective concentration required for agonistic activity in MCF-7 cell lines derived from breast tumors that predominantly express ER-alpha; format: functional, cell-based; conditions: Homo sapiens
Procedure, shortened: (§1)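 MCF7 cells plated at 6000/well in IMDM with 5% FBS and attached overnight. Steroid-depleted over 48 h with two changes of medium containing 5% charcoal-dextran stripped FBS. Compounds given as log dilutions from 10^-13 to 10^-6 M in 0.1% DMSO, 8 replicate wells each. Medium and compound renewed at day 4. DNA content measured by Hoechst 33258 after 7 days total exposure.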

MCF7 [4] = experiment: Percent agonistic activity in MCF-7 cell lines derived from breast tumors that predominantly express ER-alpha; format: functional, Homo sapiens; procedure, shortened: as §1

Sequence of Estrogen receptor beta (Q92731 whole entry): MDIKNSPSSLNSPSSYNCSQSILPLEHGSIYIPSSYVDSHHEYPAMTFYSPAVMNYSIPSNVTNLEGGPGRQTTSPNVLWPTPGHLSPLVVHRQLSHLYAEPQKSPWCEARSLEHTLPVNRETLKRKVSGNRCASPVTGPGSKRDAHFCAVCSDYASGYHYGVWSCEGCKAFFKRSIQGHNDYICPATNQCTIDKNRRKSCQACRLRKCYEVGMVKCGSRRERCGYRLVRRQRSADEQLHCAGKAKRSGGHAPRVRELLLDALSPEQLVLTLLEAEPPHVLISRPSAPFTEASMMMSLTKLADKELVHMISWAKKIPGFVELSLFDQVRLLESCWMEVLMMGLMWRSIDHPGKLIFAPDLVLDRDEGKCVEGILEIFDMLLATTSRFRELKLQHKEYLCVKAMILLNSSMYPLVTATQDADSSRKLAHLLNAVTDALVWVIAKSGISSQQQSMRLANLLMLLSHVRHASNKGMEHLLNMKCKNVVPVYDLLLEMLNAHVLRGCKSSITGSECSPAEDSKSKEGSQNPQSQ

Row | SMILES | IC50 (Estrogen receptor beta) | IC50 (Estrogen receptor) | IC50 (MCF7 [1]) | Inhibition (MCF7 [2]) | EC50 (MCF7 [3]) | Activity (MCF7 [4])
1 | O=C(N1Cc2cc(O)ccc2C(c2ccc(O)cc2)C1)C(F)(F)F (stereo unspecified) | 11.4 nM | 123 nM |  |  |  | 
2 | CC(C)C1c2ccc(O)cc2CCN1c1ccccc1 (stereo unspecified) | 180 nM | 42.7 nM |  |  |  | 
3 | O=C(N1CCc2cc(O)ccc2[C@@H]1c1ccc(O)cc1)C(F)(F)F | > 3200 nM | > 3200 nM |  |  |  | 
4 | Oc1ccc2c(c1)CCN(c1ccccc1)C2CC1CCCCC1 (stereo unspecified) | 295 nM | 53.1 nM |  |  |  | 
5 | CCOC(=O)N1CCc2cc(O)ccc2C1c1ccc(OCCN2CCCC2)cc1 (stereo unspecified) | 293 nM | 44.3 nM |  |  |  | 
6 | O=C(c1ccccc1)N1CCc2cc(O)ccc2C1c1ccc(OCCN2CCCC2)cc1 (stereo unspecified) | 2250 nM | 562 nM |  |  |  | 
7 | O=C(N1CCc2cc(O)ccc2C1c1ccc(OCCN2CCCC2)cc1)C(F)(F)F (stereo unspecified) | 93.3 nM | 28.7 nM | 86.6 nM | 83% |  | 
8 | O=C(/C=C/c1ccc(N2CCc3cc(O)ccc3C2c2ccccc2)cc1)N1CCOCC1 (stereo unspecified) | 4.8 nM | 5.9 nM |  |  |  | 
9 | O=C(c1ccccc1)N1Cc2cc(O)ccc2C(c2ccc(O)cc2)C1 (stereo unspecified) | 27.9 nM | 160 nM |  |  |  | 
10 | O=S(=O)(c1ccccc1)N1Cc2cc(O)ccc2C(c2ccc(O)cc2)C1 (stereo unspecified) | 41.7 nM | 120 nM |  |  |  | 
11 | Oc1ccc2c(c1)CCN(c1ccccc1)C2Cc1ccccc1 (stereo unspecified) | 66.4 nM | 6.7 nM |  |  |  | 
12 | Oc1ccc2c(c1)CCN(Cc1ccc3c(c1)OCO3)C2c1ccc(OCCN2CCCC2)cc1 (stereo unspecified) | 220 nM | 9.2 nM |  |  |  | 
13 | Cc1ccc(S(=O)(=O)N2CCc3cc(O)ccc3C2c2ccc(OCCN3CCCC3)cc2)cc1 (stereo unspecified) | 71.2 nM | 24.8 nM | 29.8 nM | 66% |  | 
14 | Oc1ccc2c(c1)CCN(Cc1ccccc1)C2c1ccc(OCCN2CCCC2)cc1 (stereo unspecified) | 42.2 nM | 4.7 nM |  |  |  | 
15 | Oc1ccc2c(c1)CCN(c1ccccc1)C2c1ccc(OCCN2CCCC2)cc1 (stereo unspecified) | 22.2 nM | 11.5 nM |  |  |  | 
16 | O=C(N1CCc2cc(O)ccc2C1c1ccccc1)C(F)(F)F (stereo unspecified) | 27.4 nM | 235 nM |  |  |  | 
17 | O=S(=O)(c1ccccc1)N1CCc2cc(O)ccc2C1c1ccc(OCCN2CCCC2)cc1 (stereo unspecified) | 18.5 nM | 5.2 nM |  |  |  | 
18 | O=C(N1CCc2cc(O)ccc2C1c1cccs1)C(F)(F)F (stereo unspecified) | 63.5 nM | 385 nM |  |  |  | 
19 | Oc1ccc2c(c1)CCN(c1ccccc1)C2c1cccs1 (stereo unspecified) | 26.3 nM | 50 nM |  |  |  | 
20 | CCCc1ccc(S(=O)(=O)N2CCc3cc(O)ccc3C2c2ccc(OCCN3CCCC3)cc2)cc1 (stereo unspecified) | 133 nM | 29.4 nM |  |  |  | 
21 | O=C(N1CCc2cc(O)ccc2C1c1ccc(Br)cc1)C(F)(F)F (stereo unspecified) | 22 nM | 165 nM |  |  |  | 
22 | Oc1ccc(C2CN(Cc3ccccc3)Cc3cc(O)ccc32)cc1 (stereo unspecified) | 13.1 nM | 20.1 nM |  |  |  | 
23 | Oc1ccc2c(c1)CCN(c1ccccc1)C2C1CCCCC1 (stereo unspecified) | 99 nM | 29.8 nM |  |  | 11.1 nM | 93%
24 | O=S(=O)(c1cccc2ccccc12)N1Cc2cc(O)ccc2C(c2ccc(O)cc2)C1 (stereo unspecified) | 10.7 nM | 28 nM |  |  |  | 
25 | CN(C)C(=O)/C=C/c1ccc(N2CCc3cc(O)ccc3C2c2ccccc2)cc1 (stereo unspecified) | 8.7 nM | 8 nM |  |  |  | 
26 | Oc1ccc2c(c1)CCN(c1ccccc1)C2c1ccccc1 (stereo unspecified) | 48.8 nM | 30.7 nM |  |  |  | 
27 | O=C(N1CCc2cc(O)ccc2[C@H]1c1ccc(O)cc1)C(F)(F)F | 8.9 nM | 53.6 nM |  |  |  | 
28 | O=S(=O)(c1ccc2ccccc2c1)N1CCc2cc(O)ccc2C1c1ccc(OCCN2CCCC2)cc1 (stereo unspecified) | 1080 nM | 112 nM |  |  |  | 
29 | O=S(=O)(c1cccc2ccccc12)N1CCc2cc(O)ccc2C1c1ccc(OCCN2CCCC2)cc1 (stereo unspecified) | 21.3 nM | 5.6 nM | 51.3 nM | 96% |  | 

Reference: ChEMBL document CHEMBL1146753, “Tetrahydroisoquinolines as subtype selective estrogen agonists/antagonists” (Bioorg Med Chem Lett, 2004)
